Results from ChEMBL document CHEMBL1143652, “Joys of molecules. 2. Endeavors in chemical biology and medicinal chemistry” (J Med Chem, 2005).

Tests used:
[1] = tested on: Bacteria; assay: Minimum inhibitory concentration against bacterial strains; type: functional
[2] = Antiproliferation activity against cancer cell lines by mixed-lymphocyte-reaction proliferation assay; type: functional, cell-based; settings: Homo sapiens
[3] = tested on: Nucleic Acid; assay: Binding affinity towards DNA extracted from MOLT-4 cells; type: cell-free; settings: Homo sapiens
[4] = tested on: OVCAR-3; assay: Cytotoxicity by measuring inhibitory concentration against ovcar-3 tumor cell line; type: functional, cell-based, Homo sapiens
[5] = In vitro cytotoxicity against leukemia P-388 tumor cells; type: functional, cell-based; settings: Mus musculus, P388
[6] = target: Tubulin beta-4B chain (Homo sapiens) (UniProt P68371); assay: (§1) Tubulin polymerization at a concentration of 100 uM incubated for 90 minutes
How it was run: (§2)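 Tubulin polymerization was read as percent polymerization, with test drug at 100 µM and a 90 min incubation.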

[7] = tested on: 1A9; assay: Inhibition concentration against human ovarian 1A9 tumor cells; type: functional, cell-based
[8] = target: Tubulin beta-4B chain (Homo sapiens) (UniProt P68371); assay: as §1; type: functional; how it was run: as §2
[9] = tested on: 1A9; assay: Cytotoxicity against 1A9 human ovarian carcinoma cells; type: functional, cell-based
[10] = tested on: 1A9/ptx-22; assay: (§3) Inhibitory concentration against beta-tubulin mutant 1A9PTX22 cell line; type: functional, cell-based; settings: Homo sapiens
[11] = target: Tubulin beta-4B chain (Homo sapiens) (UniProt P68371); assay: Percent […] of tubulin by the compound; type: functional; how it was run: as §2
[12] = tested on: 1A9/ptx-10; assay: (§4) Inhibitory concentration against beta-tubulin mutant 1A9PTX10 cell growth; type: functional, cell-based; settings: Homo sapiens
[13] = tested on: 1A9/ptx-22; assay: as §3; type: functional, cell-based; settings: Homo sapiens; remark: listed apart in the source
[14] = tested on: 1A9; assay: Inhibitory concentration against ovarian carcinoma 1A9 cell growth; type: functional, cell-based; settings: Homo sapiens
[15] = tested on: 1A9/ptx-10; assay: as §4; type: functional, cell-based; settings: Homo sapiens; remark: listed apart in the source

Tubulin beta-4B chain (Homo sapiens), sequence (P68371 whole entry): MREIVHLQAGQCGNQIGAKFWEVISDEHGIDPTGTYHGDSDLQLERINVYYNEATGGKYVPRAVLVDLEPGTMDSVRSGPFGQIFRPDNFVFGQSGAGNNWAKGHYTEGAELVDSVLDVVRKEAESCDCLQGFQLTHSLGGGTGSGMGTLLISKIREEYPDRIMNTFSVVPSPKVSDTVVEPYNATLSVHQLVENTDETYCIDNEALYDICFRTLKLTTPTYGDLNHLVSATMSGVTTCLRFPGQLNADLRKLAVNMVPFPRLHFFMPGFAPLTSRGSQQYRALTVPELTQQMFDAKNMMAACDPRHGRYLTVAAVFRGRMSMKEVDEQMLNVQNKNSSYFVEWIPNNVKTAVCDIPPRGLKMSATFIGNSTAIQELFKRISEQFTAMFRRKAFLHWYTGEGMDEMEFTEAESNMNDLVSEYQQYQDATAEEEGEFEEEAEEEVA

Work on `O=C(NCCSSCCNC(=O)/C(Cc1ccc(O)c(Br)c1)=N/O)/C(Cc1ccc(O)c(Br)c1)=N/O` [PSAMMAPLIN A] yielded an MIC [1] of 4.85 ug m/L.
`C=CCO[C@@H]1[C@H](OC[C@H](NC(=O)[C@H](O)CC/C=C\CCCC[C@@H]2C[C@@H]2CCCCCCCCCC)[C@H](O)CCCCCCC[C@@H]2C[C@@H]2CCCCCCCCCC)O[C@@H](CO)[C@@H](O)[C@@H]1O` gave an IC50 [2] of 7.1 µM.
Compound `CCNC1COC(OC2C(O[C@H]3C#C/C=C\C#C[C@@](C)(O)C(=C/CSSSC)/C3=C(\NC(=O)OC)C(C)=O)OC(C)C(NOC3CC(O)C(SC(=O)c4c(C)c(I)c(OC5OC(C)C(O)C(OC)C5O)c(OC)c4OC)C(C)O3)C2O)CC1OC` (stereo not given in full) has a K obs [3] of 0.135 µM.
Work on `CC(=O)OC1C(=O)[C@@]2(C)[C@H]([C@H](OC(=O)c3ccco3)[C@]3(O)C[C@H](OC(=O)[C@H](O)[C@@H](NC(=O)c4ccccc4)c4ccccc4)C(C)=C1C3(C)C)[C@]1(OC(C)=O)CO[C@@H]1C[C@@H]2O` (stereo not given in full) yielded an IC50 ([4]; Homo sapiens, OVCAR-3) of 0.0451 µM and an IC50 ([4]; ovcar-3) of 0.045 µM.
For `CCNC1COC(OC2C(OC)OC(C)C(NOC3CC(O)C(SC(=O)c4c(C)c(I)c(OC5OC(C)C(O)C(OC)C5O)c(OC)c4OC)C(C)O3)C2O)CC1OC` (stereo not given), the K obs [3] was 4.1 µM.
Compound `Cc1cc2c(c(O)c1Br)C(=O)C(=O)[C@]1(C)CC[C@H](C(C)C)[C@H]21` [HAMIGERAN B] has an IC50 [5] of 13.5 µM.
Compound `CNC(=O)/C1=C/[C@@H]2[C@@H](C(C)C)CC=C(C)[C@@H]2C[C@H](OC(=O)/C=C/c2cn(C)cn2)[C@]2(C)C=C[C@@]1(OC)O2` has a TP [6] of 52%, an IC50 [7] of 0.045 µM and a TP [8] of 52%.
`Cc1cccc(C)c1SSCCNC(=O)/C(Cc1cc(F)cc(F)c1)=N/O` showed an MIC [1] of 0.28 ug m/L.
`CCCCCCCCCC[C@H]1C[C@H]1CCCC/C=C\CC[C@@H](O)C(=O)N[C@@H](CO[C@@H]1O[C@@H](CO)[C@@H](O)[C@H](O)[C@@H]1O)[C@@H](CCCCCCC[C@@H]1C[C@@H]1CCCCCCCCCC)OC=C(C)C` gave an IC50 [2] of 28 µM.
`COC(=O)[C@]1(O)C(=O)c2c(cc(C)c(Br)c2O)[C@H]2[C@@H](C(C)C)CC[C@]21C` [HAMIGERAN A] showed an IC50 [5] of 31.6 µM.
With `CCCOC(=O)/C1=C/[C@@H]2[C@@H](C(C)C)CC=C(C)[C@@H]2C[C@H](OC(=O)/C=C/c2cn(C)cn2)[C@]2(C)C=C[C@@]1(OC)O2` the TP [6] was 69%, the IC50 [7] was 0.003 µM and the TP [8] was 69%.
For `CC/C=C\C=C/C(=O)N/C=C/C[C@H]1C[C@H]2C[C@H](OC(C)=O)C[C@H](Cc3cccc(O)c3C(=O)O1)O2`, the IC50 [9] was 0.0032 µM.
`CCNC1COC(OC2C(OC)OC(C)C(NOC3CC(O)C(SC(=O)c4c(C)c(Br)c(OC5OC(C)C(O)C(OC)C5O)c(OC)c4OC)C(C)O3)C2O)CC1OC` (stereo not given) gave a K obs [3] of 10 µM.
`CO[C@]12C=C[C@](C)(O1)[C@@H](OC(=O)/C=C/c1csc(C)n1)C[C@H]1C(C)=CC[C@H](C(C)C)[C@H]1/C=C\2COC1OCC(O)C(O)C1OC(C)=O` (stereo not given in full) gave a TP [6] of 56% and a TP [8] of 56%.
With `CC(=O)OC1C(=O)[C@@]2(C)[C@H]([C@H](OC(=O)c3ccc4ccccc4c3)[C@]3(O)C[C@H](OC(=O)[C@H](O)[C@@H](NC(=O)c4ccccc4)c4ccccc4)C(C)=C1C3(C)C)[C@]1(OC(C)=O)CO[C@@H]1C[C@@H]2O` (stereo not given in full) the IC50 ([4]; ovcar-3) was greater than 11000 µM.
`CCNC1COC(OC2C(OC)OC(C)C(NOC3CC(O)C(SC(=O)c4c(C)cc(OC5OC(C)C(O)C(OC)C5O)c(OC)c4OC)C(C)O3)C2O)CC1OC` (stereo not given) showed a K obs [3] of 180 µM.
Compound `C/C(=C\c1cc(C)ccn1)[C@@H]1C[C@@H]2O[C@]2(C)CCC[C@H](C)[C@H](O)[C@@H](C)C(=O)C(C)(C)[C@@H](O)CC(=O)O1` has an IC50 [10] of 0.0001 µM, a TP [11] of 90.3% and an IC50 [12] of 0.00036 µM. It also gave an IC50 [13] of 0.0001 µM, an IC50 [14] of 0.0001 µM and an IC50 [15] of 0.00036 µM.
In the case of `O=C(/C=C/c1cccs1)N/C=C/C[C@H]1C[C@H]2C[C@H](O)C[C@H](Cc3cccc(O)c3C(=O)O1)O2`, the IC50 [9] is reported as 0.0413 µM.
Compound `CCCCCCCCCC[C@H]1C[C@H]1CCCC/C=C\CC[C@@H](O)C(=O)N[C@@H](CO[C@@H]1O[C@@H](CO)[C@@H](O)[C@H](O)[C@@H]1OCC=C(C)C)[C@H](O)CCCCCCC[C@@H]1C[C@@H]1CCCCCCCCCC` has an IC50 [2] greater than 50 µM.
`C/C(=C\c1csc(C)n1)[C@@H]1C[C@@H]2O[C@]2(C)CCC[C@H](C)[C@H](O)[C@@H](C)C(=O)C(C)(C)[C@@H](O)CC(=O)O1` [PATUPILONE] showed an IC50 [10] of 0.00031 µM, a TP [11] of 98% and an IC50 [12] of 0.001 µM. For the same compound, the IC50 [13] was 0.00031 µM, the IC50 [14] was 0.00013 µM and the IC50 [15] was 0.001 µM.
Compound `CCOC(=O)/C1=C/[C@@H]2[C@@H](C(C)C)CC=C(C)[C@@H]2C[C@H](OC(=O)/C=C/c2cn(C)cn2)[C@]2(C)C=C[C@@]1(OC)O2` has a TP [6] of 46%, an IC50 [7] of 0.002 µM and a TP [8] of 46%.
For `C/C(=C\c1ncccc1C)[C@@H]1C[C@@H]2O[C@]2(C)CCC[C@H](C)[C@H](O)[C@@H](C)C(=O)C(C)(C)[C@@H](O)CC(=O)O1`, the IC50 [10] was greater than 0.3 µM, the TP [11] was 0% and the IC50 [12] was greater than 0.3 µM. The IC50 [13] was greater than 0.3 µM, the IC50 [14] was greater than 0.3 µM and the IC50 [15] was greater than 0.3 µM.
